Laboratory results published in ChEMBL document CHEMBL1130165 (J Med Chem, 1997).
Converted amounts (≈) assume the structure as drawn.

How the values were obtained:
[1] = Ratio of solubility to that of paclitaxel solubility; format: ADME
B16 = experiment: Ratio of ED50 of compound to that of ED50 of paclitaxel; ED50 expressed as concentration which produces 50% inhibition of proliferation of B16 melanoma cells after 40h incubation; format: functional, Mus musculus
Procedure, shortened: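 B16 melanoma cells were incubated with compound for 40 h. Each value is expressed as a ratio to the paclitaxel ED50.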

[2] = Aqueous solubility was determined; format: physicochemical; settings: aqueous medium (not further specified)
[3] = biological target: Tubulin beta-1 chain (Homo sapiens) (UniProt Q9H4B7); experiment: Ratio of ED50 of compound to that of ED50 of paclitaxel; ED50 expressed as concentration which causes polymerization of 50% of the tubulin in microtubule assembly assay (in vitro); format: functional
Tubulin beta-1 chain (Homo sapiens), sequence (Q9H4B7 whole entry): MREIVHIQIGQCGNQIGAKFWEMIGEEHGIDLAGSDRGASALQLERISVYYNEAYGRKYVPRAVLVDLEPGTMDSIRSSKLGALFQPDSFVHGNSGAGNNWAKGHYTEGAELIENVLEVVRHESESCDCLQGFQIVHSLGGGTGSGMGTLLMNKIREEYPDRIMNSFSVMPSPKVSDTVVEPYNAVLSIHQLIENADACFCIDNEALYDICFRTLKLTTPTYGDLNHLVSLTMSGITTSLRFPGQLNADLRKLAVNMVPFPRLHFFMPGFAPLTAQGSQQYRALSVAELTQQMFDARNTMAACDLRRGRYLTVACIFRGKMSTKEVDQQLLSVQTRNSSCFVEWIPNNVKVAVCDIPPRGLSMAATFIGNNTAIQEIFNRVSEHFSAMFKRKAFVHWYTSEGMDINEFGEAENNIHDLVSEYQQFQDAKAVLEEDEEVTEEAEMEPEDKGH
Procedure, shortened: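 In vitro microtubule assembly assay. […] Each compound's ED50 is expressed as a ratio to the paclitaxel ED50.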

[4] = Aqueous solubility was determined; range 5-6; format: physicochemical; settings: aqueous medium (not further specified)
[5] = Ratio of solubility to that of paclitaxel solubility; range 17-20; format: ADME
[6] = Aqueous solubility was determined; range 6.8-8.4; format: physicochemical; settings: aqueous medium (not further specified)
[7] = Ratio of solubility to that of paclitaxel solubility; range 23-28; format: ADME

Row | Compound | Ratio [1] | solubility [2] [µg/mL] | ED50 ratio [3] | ED50 ratio (B16) | also measured
1 | CC(=O)O[C@@]12COC1C[C@H](O)[C@@]1(C)C(=O)[C@H](O)C3=C(C)[C@@H](OC(=O)[C@H](O)[C@@H](NC(=O)c4ccc(C)s4)C(C)(C)C)C[C@@](O)([C@@H](OC(=O)c4ccccc4)[C@@H]12)C3(C)C (some centres undefined) | 13 | 4 (≈ 4.93 µM) |  | 32 | 
2 | CC(=O)O[C@@]12COC1C[C@H](O)[C@@]1(C)C(=O)[C@H](O)C3=C(C)[C@@H](OC(=O)[C@H](O)[C@@H](NC(=O)C4CC4)C(C)(C)C)C[C@@](O)([C@@H](OC(=O)c4ccccc4)[C@@H]12)C3(C)C (some centres undefined) | 150 | 45 (≈ 59.5 µM) |  | 2.1 | 
3 | CC(=O)O[C@@]12COC1C[C@H](O)[C@@]1(C)C(=O)[C@H](O)C3=C(C)[C@@H](OC(=O)[C@H](O)[C@@H](NC(=O)Cc4cccs4)C(C)(C)C)C[C@@](O)([C@@H](OC(=O)c4ccccc4)[C@@H]12)C3(C)C (some centres undefined) | 23 | 6.7 (≈ 8.25 µM) |  | 3.3 | 
4 | CCCCCCOC(=O)N[C@H]([C@@H](O)C(=O)O[C@H]1C[C@@]2(O)[C@@H](OC(=O)c3ccccc3)[C@H]3[C@](C)(C(=O)[C@H](O)C(=C1C)C2(C)C)[C@@H](O)CC1OC[C@]13OC(C)=O)C(C)(C)C (some centres undefined) |  |  | 2.3 | 12 | 
5 | CC(=O)O[C@@]12COC1C[C@H](O)[C@@]1(C)C(=O)[C@H](O)C3=C(C)[C@@H](OC(=O)[C@H](O)[C@@H](NC(=O)c4cccs4)C(C)(C)C)C[C@@](O)([C@@H](OC(=O)c4ccccc4)[C@@H]12)C3(C)C (some centres undefined) |  |  | 0.42 | 0.53 | solubility [6]: 8.4 µg/mL (≈ 10.5 µM); Ratio [7]: 28
6 | CC(=O)O[C@@]12COC1C[C@H](O)[C@@]1(C)C(=O)[C@H](O)C3=C(C)[C@@H](OC(=O)[C@H](O)[C@@H](NC(=O)c4sccc4C)C(C)(C)C)C[C@@](O)([C@@H](OC(=O)c4ccccc4)[C@@H]12)C3(C)C (some centres undefined) |  |  | 1.4 | 1.3 | 
7 | CC(=O)O[C@H]1C(=O)[C@@]2(C)[C@H]([C@H](OC(=O)c3ccccc3)[C@]3(O)C[C@H](OC(=O)[C@H](O)[C@@H](NC(=O)c4ccccc4)c4ccccc4)C(C)=C1C3(C)C)[C@]1(OC(C)=O)CO[C@@H]1C[C@@H]2O [PACLITAXEL] | 1 |  |  | 1 | 
8 | CC(=O)O[C@@]12COC1C[C@H](O)[C@@]1(C)C(=O)[C@H](O)C3=C(C)[C@@H](OC(=O)[C@H](O)[C@@H](NC(=O)c4ccsc4)C(C)(C)C)C[C@@](O)([C@@H](OC(=O)c4ccccc4)[C@@H]12)C3(C)C (some centres undefined) | 16 | 4.7 (≈ 5.89 µM) |  | 1.2 | 
9 | CC(=O)O[C@@]12COC1C[C@H](O)[C@@]1(C)C(=O)[C@H](O)C3=C(C)[C@@H](OC(=O)[C@H](O)[C@@H](NC(=O)C4CCCC4)C(C)(C)C)C[C@@](O)([C@@H](OC(=O)c4ccccc4)[C@@H]12)C3(C)C (some centres undefined) |  |  | 1.5 | 1.4 | 

Further lines, with some results ahead:

Row | Ratio [1] | solubility [2] [µg/mL] | ED50 ratio [3] | Compound | ED50 ratio (B16) | also measured
10 | 80 | 24 (≈ 31.2 µM) |  | CC(=O)O[C@@]12COC1C[C@H](O)[C@@]1(C)C(=O)[C@H](O)C3=C(C)[C@@H](OC(=O)[C@H](O)[C@@H](NC(=O)C4CCC4)C(C)(C)C)C[C@@](O)([C@@H](OC(=O)c4ccccc4)[C@@H]12)C3(C)C (some centres undefined) | 3 | 
11 |  |  | 0.45 | CC(=O)O[C@@]12CO[C@@H]1C[C@H](O)[C@@]1(C)C(=O)[C@H](O)C3=C(C)[C@@H](OC(=O)[C@H](O)[C@@H](NC(=O)OC(C)(C)C)c4ccccc4)C[C@@](O)([C@@H](OC(=O)c4ccccc4)[C@H]21)C3(C)C.O.O.O [DOCETAXEL] | 0.41 | solubility [4]: 6 µg/mL; Ratio [5]: 20
12 | 73 | 22 (≈ 28.1 µM) |  | CC(=O)O[C@@]12COC1C[C@H](O)[C@@]1(C)C(=O)[C@H](O)C3=C(C)[C@@H](OC(=O)[C@H](O)[C@@H](NC(=O)c4ccco4)C(C)(C)C)C[C@@](O)([C@@H](OC(=O)c4ccccc4)[C@@H]12)C3(C)C (some centres undefined) | 2.1 | 
13 | 1.7 | 0.5 (≈ 0.646 µM) |  | CC(=O)O[C@@]12COC1C[C@H](O)[C@@]1(C)C(=O)[C@H](O)C3=C(C)[C@@H](OC(=O)[C@H](O)[C@@H](NC(=O)OC(C)C)C(C)(C)C)C[C@@](O)([C@@H](OC(=O)c4ccccc4)[C@@H]12)C3(C)C (some centres undefined) | 1.2 | 
14 |  |  | 1.7 | CCCOC(=O)N[C@H]([C@@H](O)C(=O)O[C@H]1C[C@@]2(O)[C@@H](OC(=O)c3ccccc3)[C@H]3[C@](C)(C(=O)[C@H](O)C(=C1C)C2(C)C)[C@@H](O)CC1OC[C@]13OC(C)=O)C(C)(C)C (some centres undefined) | 1.5 | 
15 |  |  | 1.6 | CC(=O)O[C@@]12COC1C[C@H](O)[C@@]1(C)C(=O)[C@H](O)C3=C(C)[C@@H](OC(=O)[C@H](O)[C@@H](NC(=O)c4ccoc4)C(C)(C)C)C[C@@](O)([C@@H](OC(=O)c4ccccc4)[C@@H]12)C3(C)C (some centres undefined) | 2.3 | 
16 | 1.8 | 0.5 (≈ 0.629 µM) |  | CC(=O)O[C@@]12COC1C[C@H](O)[C@@]1(C)C(=O)[C@H](O)C3=C(C)[C@@H](OC(=O)[C@H](O)[C@@H](NC(=O)c4cccn4C)C(C)(C)C)C[C@@](O)([C@@H](OC(=O)c4ccccc4)[C@@H]12)C3(C)C (some centres undefined) | 1.2 | 
17 | 32 | 9.7 (≈ 12.8 µM) |  | CCOC(=O)N[C@H]([C@@H](O)C(=O)O[C@H]1C[C@@]2(O)[C@@H](OC(=O)c3ccccc3)[C@H]3[C@](C)(C(=O)[C@H](O)C(=C1C)C2(C)C)[C@@H](O)CC1OC[C@]13OC(C)=O)C(C)(C)C (some centres undefined) | 3.4 | 
18 |  |  | 1.7 | CCC(CC)C(=O)N[C@H]([C@@H](O)C(=O)O[C@H]1C[C@@]2(O)[C@@H](OC(=O)c3ccccc3)[C@H]3[C@](C)(C(=O)[C@H](O)C(=C1C)C2(C)C)[C@@H](O)CC1OC[C@]13OC(C)=O)C(C)(C)C (some centres undefined) | 26 | 
19 |  | 1 (≈ 1.21 µM) |  | CC(=O)O[C@@]12COC1C[C@H](O)[C@@]1(C)C(=O)[C@H](O)C3=C(C)[C@@H](OC(=O)[C@H](O)[C@@H](NC(=O)/C=C/c4cccs4)C(C)(C)C)C[C@@](O)([C@@H](OC(=O)c4ccccc4)[C@@H]12)C3(C)C (some centres undefined) |  | 
20 | 9.3 | 2.8 (≈ 3.54 µM) |  | CC(=O)O[C@@]12COC1C[C@H](O)[C@@]1(C)C(=O)[C@H](O)C3=C(C)[C@@H](OC(=O)[C@H](O)[C@@H](NC(=O)c4ccccc4)C(C)(C)C)C[C@@](O)([C@@H](OC(=O)c4ccccc4)[C@@H]12)C3(C)C (some centres undefined) [BUTITAXEL] | 7.5 | 
21 | 110 | 33 (≈ 41.9 µM) |  | CC(=O)O[C@@]12COC1C[C@H](O)[C@@]1(C)C(=O)[C@H](O)C3=C(C)[C@@H](OC(=O)[C@H](O)[C@@H](NC(=O)OC(C)(C)C)C(C)(C)C)C[C@@](O)([C@@H](OC(=O)c4ccccc4)[C@@H]12)C3(C)C (some centres undefined) | 0.4 | 
22 | 150 | 45 (≈ 56.4 µM) |  | CC(=O)O[C@@]12COC1C[C@H](O)[C@@]1(C)C(=O)[C@H](O)C3=C(C)[C@@H](OC(=O)[C@H](O)[C@@H](NC(=O)C4CCCCC4)C(C)(C)C)C[C@@](O)([C@@H](OC(=O)c4ccccc4)[C@@H]12)C3(C)C (some centres undefined) | 3.8 | 
